As usually defined, the IC50 is the concentration at which inhibition is half-maximal. As a reminder, the bioavailability is the share of a dose that reaches the circulation, judged against a reference dose that is usually intravenous. Higher therefore signals much systemic uptake.

Data set [1] addresses T1, Neuropeptide Y receptor type 5 (Homo sapiens, UniProt Q15761).
T1 sequence (Q15761 whole entry): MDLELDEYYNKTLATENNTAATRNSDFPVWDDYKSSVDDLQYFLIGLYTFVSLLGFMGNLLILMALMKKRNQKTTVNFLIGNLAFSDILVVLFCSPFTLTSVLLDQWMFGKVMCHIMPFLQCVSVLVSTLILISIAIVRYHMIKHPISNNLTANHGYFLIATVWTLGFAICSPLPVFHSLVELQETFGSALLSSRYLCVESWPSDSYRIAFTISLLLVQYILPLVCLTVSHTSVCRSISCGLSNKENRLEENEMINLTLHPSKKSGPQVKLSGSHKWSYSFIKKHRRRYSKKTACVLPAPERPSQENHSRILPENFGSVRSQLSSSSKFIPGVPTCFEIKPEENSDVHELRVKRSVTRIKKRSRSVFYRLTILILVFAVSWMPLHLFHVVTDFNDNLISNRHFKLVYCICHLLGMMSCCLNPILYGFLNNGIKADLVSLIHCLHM
The data set is described as follows: Antagonist activity at human NPY5 receptor assessed as calcium mobilization by FLIPR assay. The format is functional. (Calcium assays in cells follow changes in intracellular calcium, usually with a dye or a luminescent sensor.)

Data set [2] addresses T2, Neuropeptide Y receptor type 2 (Homo sapiens, UniProt P49146).
T2 sequence (P49146 whole entry): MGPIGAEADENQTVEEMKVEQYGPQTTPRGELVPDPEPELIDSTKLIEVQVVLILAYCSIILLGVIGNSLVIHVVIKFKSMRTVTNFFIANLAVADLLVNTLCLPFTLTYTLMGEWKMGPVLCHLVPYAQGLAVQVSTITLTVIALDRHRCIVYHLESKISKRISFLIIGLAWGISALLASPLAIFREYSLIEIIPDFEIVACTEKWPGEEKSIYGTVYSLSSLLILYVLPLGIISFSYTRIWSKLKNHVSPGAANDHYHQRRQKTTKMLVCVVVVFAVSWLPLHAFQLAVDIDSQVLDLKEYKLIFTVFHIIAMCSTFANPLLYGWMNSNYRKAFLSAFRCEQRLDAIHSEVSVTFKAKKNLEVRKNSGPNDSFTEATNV
The data set is described as follows: Antagonist activity at human NPY2 receptor assessed as calcium mobilization by FLIPR assay. The data set is classed as functional.

The next data set deals with Liver microsomes. The data set is described as follows: Intrinsic clearance in human liver microsome. The format is ADME.
Data set [3] in a line: Oral bioavailability in Sprague-Dawley rat at 2 mg/kg by HPLC analysis. The data set is classed as ADME, organism-based. The conditions noted are these: in vivo. A digest of the protocol: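 Male Sprague-Dawley rats (200–250 g, n = 2) with jugular and carotid cannulae, dosed 1 mg/kg iv and 2 mg/kg po in crossover after 24 h washout. Vehicle was 20% beta cyclodextrin, pH adjusted with methanesulfonic acid to give a solution. Automated serial blood sampling took 12 time points over 24 h. Plasma was quantified by HPLC-MS/MS, with noncompartmental analysis.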

The subject of a further data set is Rattus norvegicus. The data set is described as follows: Inhibition of cPP-induced food intake in po dosed rat administered 1 to 24 hrs before cPP challenge measured for 1 hr. The format is functional, organism-based. A digest of the protocol: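 Rats with lateral-ventricle cannulae dosed po with 20% cyclodextrin vehicle or drug (3, 10, 30 mg/kg) 1, 2, 4, 6 or 24 h before i.c.v. cPP (0.6 nmol); food intake monitored 1 h; randomized weekly crossover, n = 2/condition, 16–20 per group; percent of vehicle + cPP intake, one-way ANOVA with Newman–Keuls.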

Data set [4] in a line: Drug uptake in brain of cPP-induced feeding rat model at 10 mg/kg, po after 2 hrs. Set-up: dose 10 mg/kg, route oral. The format is ADME, organism-based. The conditions noted are these: read-out: Drug uptake. In outline:
(§1)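 Satellite rats (n = 2/dose) sampled each week alongside the cPP feeding test; Lu-series dosed po at 3, 10 or 30 mg/kg as suspension in 20% HP-β-cyclodextrin; plasma (ng/mL) and brain tissue (ng/g) levels taken at 1, 2, 4, 6 and 24 h post-dose; mean ± SD reported.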

Data set [5] can be described thus: Drug uptake in brain of cPP-induced feeding rat model at 10 mg/kg, po after 4 hrs. The data set is classed as ADME, organism-based. Set-up: dose 10 mg/kg, route oral. The conditions noted are these: read-out: Drug uptake. A digest of the protocol: as §1
A short description of data set [6]: Drug uptake in brain of cPP-induced feeding rat model at 30 mg/kg, po after 4 hrs. Set-up: dose 30 mg/kg, route oral. The data set is classed as ADME, organism-based. Conditions: read-out: Drug uptake. A digest of the protocol:
as §1

A value given as a limit tells only on which side of the number the result lay.

Consider `CS(=O)(=O)NC[C@H]1CC[C@H](Nc2nc3c(s2)CCSc2ccccc2-3)CC1`, for which the IC50 in data set [1] is 1.8 nM; in data set [2], > 1000 nM. Besides, in the data set on Liver microsomes, the CL was 2.5 L/min. This molecule also registered a bioavailability in data set [3] of 92%. In addition, the inhibition entry with Rattus norvegicus was “Dose-dependent effect”. The concentration at 2 h in data set [4] amounted to 244 ng/g. Besides, the concentration at 4 h in data set [5] turned out to be 172 ng/g; in data set [6], 643 ng/g.

For the origin of these results see ChEMBL document CHEMBL1833793 (Bioorg Med Chem Lett, 2011).
